# Laboratory results as given in ChEMBL document CHEMBL1629542, “Epigallocatechin gallate inactivates clinical isolates of herpes simplex virus” (Antimicrob Agents Chemother, 2008).
# Activity calls are given as the source filed them. No cut-off for these calls is given here.
# Key:
# Human alphaherpesvirus 1 [1] = assay: Antiviral activity against Human herpesvirus 1 F1 infected in African green monkey vero cells assessed as log reduction in viral titer at 100 uM; assay type: functional
# In short: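 HSV-1 F1 was grown in Vero cells and the clarified supernatant was incubated with 100 μM EGCG for 60 min at 37°C in RPMI 1640/1% FCS, pH 7.4. Titre was then measured on Vero cells from 10-fold dilutions, three wells per dilution, over 5 days at 37°C by CPE. TCID50 was calculated by Reed-Muench; three separate experiments.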
# Human alphaherpesvirus 2 [2] = assay: Antiviral activity against Human herpesvirus 2 isolate P2 infected in African green monkey CV1 cells assessed as log reduction in viral titer at 100 uM within 10 mins; assay type: functional, CV-1
# In short: (§1)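 HSV-2 clinical isolates from clarified CV-1 supernatants were held with 100 μM EGCG for timed intervals, from 10 min onward. Surviving virus was titrated on CV-1 cells by 10-fold dilution and 5-day CPE scoring, with TCID50 by Reed-Muench. Values are mean ± SD, three experiments.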
# Human alphaherpesvirus 2 [3] = assay: Antiviral activity against Human herpesvirus 2 isolate P2 infected in African green monkey CV1 cells assessed as log reduction in viral titer at 100 uM within 20 mins; assay type: functional, CV-1
# In short: (§2)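 Time course: clarified CV-1 supernatant of HSV-2 (clinical isolates or strain 333) was exposed to 100 μM EGCG for increasing times. It was then titrated by tenfold dilution on CV-1 cells, three wells per dilution, for 5 days at 37°C with CPE read-out. Reed-Muench TCID50 was compared with the untreated titer. Mean of three separate experiments.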
# Human alphaherpesvirus 2 [4] = assay: Antiviral activity against Human herpesvirus 2 isolate P12 infected in African green monkey CV1 cells assessed as log reduction in viral titer at 100 uM within 20 mins; assay type: functional, CV-1; in short: as §1
# Human alphaherpesvirus 2 [5] = assay: Antiviral activity against Human herpesvirus 2 isolate P27 infected in African green monkey CV1 cells assessed as log reduction in viral titer at 100 uM within 20 mins; assay type: functional, CV-1; in short: as §2
# Human alphaherpesvirus 1 [6] = assay: Antiviral activity against Human herpesvirus 1 isolate P38 infected in African green monkey vero cells assessed as log reduction in viral titer at 100 uM after 40 to 60 mins; assay type: functional
# In short: (§3)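 In the time course, HSV-1 clinical isolates (clarified Vero supernatants) were exposed to 100 μM EGCG for varying times up to 60 min. Residual infectivity was then titrated on Vero cells by 5-day CPE endpoint with Reed-Muench calculation. Mean ± SD of three separate experiments.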
# Human alphaherpesvirus 1 [7] = assay: Antiviral activity against Human herpesvirus 1 isolate P42 infected in African green monkey vero cells assessed as log reduction in viral titer at 100 uM after 30 mins; assay type: functional; in short: as §3
# Human alphaherpesvirus 1 [8] = assay: Antiviral activity against Human herpesvirus 1 isolate P32 infected in African green monkey vero cells assessed as log reduction in viral titer at 100 uM within 10 mins; assay type: functional; in short: as §3
# Human alphaherpesvirus 1 [9] = assay: Antiviral activity against Human herpesvirus 1 F1 assessed as damage of viral particle at 100 uM after 2 hrs by electron microscopy; assay type: functional, organism-based
# Human alphaherpesvirus 1 [10] = assay: Antiviral activity against Human herpesvirus 1 F1 assessed as decrease in labeled gD envelope glycoprotein at 100 uM after 2 hrs by electron microscopy; assay type: functional, organism-based
# In short: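 Purified HSV-1 F1 virions were treated with 100 μM EGCG for 2 h, fixed in glutaraldehyde/paraformaldehyde and LR White-embedded without osmium. Nickel-grid sections were blocked with BSA and goat serum, then labelled overnight with anti-gB or anti-gD monoclonal (1:15) and 15 nm colloidal gold. Labelled versus unlabelled particles were counted in 10 fields of 100 particles; mean ± SD.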
# Human alphaherpesvirus 1 [11] = assay: Binding affinity to Envelope glycoprotein D in Human herpesvirus 1 F1 assessed as macromolecular complex formation by SDS-PAGE
# In short: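 Purified HSV-1 gB or gD (500 to 700 μg/ml) was incubated with EGCG (250 μg/ml; 545 μM) in 0.1 M potassium phosphate, pH 7.0, at 35°C for 24 h. Products were denatured at 50°C for 15 min in sample buffer and run on 6.5% SDS-PAGE. Bands were stained with Coomassie blue to detect higher-molecular-weight complexes.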
# Human alphaherpesvirus 1 [12] = assay: Antiviral activity against Human herpesvirus 1 isolate P25 infected in African green monkey vero cells assessed as reduction in viral titer; assay type: functional, organism-based; conditions: Human alphaherpesvirus 1, isolate P25, Vero
# In short: (§4)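 Laboratory HSV-1 F1 or patient-swab HSV-1 isolates were prepared as clarified Vero supernatants. They were incubated 1 h with a range of EGCG concentrations in RPMI 1640/1% FCS at pH 7.4. Titres were determined on Vero cells by 5-day CPE endpoint (Reed-Muench). IC99 was read graphically as 99% titre drop from untreated; mean ± SD, three experiments.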
# Human alphaherpesvirus 1 [13] = assay: Antiviral activity against Human herpesvirus 1 isolate P42 infected in African green monkey vero cells assessed as reduction in viral titer; assay type: functional, organism-based; conditions: Human alphaherpesvirus 1, isolate P42, Vero; in short: as §4
# Human alphaherpesvirus 1 [14] = assay: Antiviral activity against Human herpesvirus 1 F1 infected in African green monkey CV1 cells assessed as log reduction in viral titer at 100 uM; assay type: functional, CV-1
# Human alphaherpesvirus 1 [15] = assay: Antiviral activity against Human herpesvirus 1 isolate P42 infected in African green monkey vero cells assessed as log reduction in viral titer at 50 uM; assay type: functional; in short: as §4
# Human alphaherpesvirus 1 [16] = assay: Antiviral activity against Human herpesvirus 1 isolate P32 infected in African green monkey vero cells assessed as reduction in viral titer at 100 uM; assay type: functional, organism-based; in short: as §4
# Human alphaherpesvirus 2 [17] = assay: Antiviral activity against Human herpesvirus 2 strain 333 strain 333 infected in African green monkey CV-1 cells; assay type: functional, cell-based; conditions: Human alphaherpesvirus 2, strain 333, CV-1
# In short: (§5)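 HSV-2 (clinical swab isolates or strain 333) was grown in CV-1 cells and used as clarified supernatant. Virus was exposed to graded EGCG for 1 h in RPMI 1640 with 1% FCS, pH 7.4. Tenfold dilutions were titrated on CV-1 cells, three wells each, 5 days at 37°C, scoring CPE. TCID50 was calculated by Reed-Muench. IC99 was read graphically as 99% titer drop from the zero-concentration titer. Mean of three experiments.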
# Human alphaherpesvirus 2 [18] = assay: Antiviral activity against Human herpesvirus 2 isolate P2 infected in African green monkey CV1 cells; assay type: functional, organism-based; conditions: Human alphaherpesvirus 2, isolate P2, CV-1
# In short: (§6)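 HSV-2 patient-swab isolates were grown as clarified CV-1 supernatants and incubated 1 h with a range of EGCG concentrations (RPMI 1640/1% FCS, pH 7.4). They were titrated on CV-1 cells from 10-fold dilutions by 5-day CPE at 37°C, with Reed-Muench TCID50. IC99 was derived graphically as 99% reduction from zero-drug titre; mean ± SD, three experiments.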
# Human alphaherpesvirus 2 [19] = assay: Antiviral activity against Human herpesvirus 2 isolate P11 infected in African green monkey CV1 cells; assay type: functional, organism-based; conditions: Human alphaherpesvirus 2, isolate P11, CV-1; in short: as §6
# Human alphaherpesvirus 2 [20] = assay: Antiviral activity against Human herpesvirus 2 isolate P22 infected in African green monkey CV1 cells; assay type: functional, organism-based; conditions: Human alphaherpesvirus 2, isolate P22, CV-1; in short: as §5
# Human alphaherpesvirus 2 [21] = assay: Antiviral activity against Human herpesvirus 2 isolate P27 infected in African green monkey CV1 cells; assay type: functional, organism-based; conditions: Human alphaherpesvirus 2, isolate P27, CV-1; in short: as §5
# Human alphaherpesvirus 2 [22] = assay: Antiviral activity against Human herpesvirus 2 isolate P27 infected in African green monkey CV1 cells assessed as log reduction viral titer at 50 uM; assay type: functional, CV-1; in short: as §5
# Human alphaherpesvirus 2 [23] = assay: Antiviral activity against Human herpesvirus 2 isolate P47 infected in African green monkey CV1 cells assessed as log reduction viral titer at 50 uM; assay type: functional, CV-1; in short: as §5
# Human alphaherpesvirus 2 [24] = assay: Antiviral activity against Human herpesvirus 2 isolate P2 infected in African green monkey CV1 cells assessed as log reduction viral titer at 12.5 ug/ml; assay type: functional, CV-1; in short: as §5
structure (smiles),measurement,setting,value
O=C(O[C@@H]1Cc2c(O)cc(O)cc2O[C@@H]1c1cc(O)c(O)c(O)c1)c1cc(O)c(O)c(O)c1 [EPIGALOCATECHIN GALLATE],FC,Human alphaherpesvirus 1 [1],>=3
same,FC,Human alphaherpesvirus 2 [2],2
same,FC,Human alphaherpesvirus 2 [3],3
same,FC,Human alphaherpesvirus 2 [4],3
same,FC,Human alphaherpesvirus 2 [5],3
same,FC,Human alphaherpesvirus 1 [6],3
same,FC,Human alphaherpesvirus 1 [7],2
same,FC,Human alphaherpesvirus 1 [8],2
same,Activity,Human alphaherpesvirus 1 [9],Active
same,Activity,Human alphaherpesvirus 1 [10],Active
same,Activity,Human alphaherpesvirus 1 [11],Active
same,IC99,Human alphaherpesvirus 1 [12],45.4 µM
same,IC99,Human alphaherpesvirus 1 [13],49.1 µM
same,FC,Human alphaherpesvirus 1 [14],3.5
same,FC,Human alphaherpesvirus 1 [15],2
same,Activity,Human alphaherpesvirus 1 [16],Active
same,IC99,Human alphaherpesvirus 2 [17],25 µM
same,IC99,Human alphaherpesvirus 2 [18],12.3 µM
same,IC99,Human alphaherpesvirus 2 [19],12.5 µM
same,IC99,Human alphaherpesvirus 2 [20],12.5 µM
same,IC99,Human alphaherpesvirus 2 [21],12.1 µM
same,FC,Human alphaherpesvirus 2 [22],>4
same,FC,Human alphaherpesvirus 2 [23],>4
same,FC,Human alphaherpesvirus 2 [24],3.15
